Measurements reported in ChEMBL document CHEMBL2150947, “Pyrazolopyridine inhibitors of B-Raf(V600E). Part 4: rational design and kinase selectivity profile of cell potent type II inhibitors” (Bioorg Med Chem Lett, 2012).
pIC50: −log10 of the molar value.

Key:
[1] = molecular target: T1, Serine/threonine-protein kinase B-raf (Homo sapiens, UniProt P15056, V600E); assay: Inhibition of B-Raf V600E mutant in human Malme-3M cells assessed as ERK phosphorylation; format: cell-based
Outline: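 Mechanistic cellular read-out: inhibition of basal ERK phosphorylation in Malme-3M melanoma cells; IC50 taken as the mean of at least two experiments.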

[2] = molecular target: T1, Serine/threonine-protein kinase B-raf; assay: Inhibition of full length B-Raf V600E mutant

T1 sequence (P15056 2-766 V600E limits assumed): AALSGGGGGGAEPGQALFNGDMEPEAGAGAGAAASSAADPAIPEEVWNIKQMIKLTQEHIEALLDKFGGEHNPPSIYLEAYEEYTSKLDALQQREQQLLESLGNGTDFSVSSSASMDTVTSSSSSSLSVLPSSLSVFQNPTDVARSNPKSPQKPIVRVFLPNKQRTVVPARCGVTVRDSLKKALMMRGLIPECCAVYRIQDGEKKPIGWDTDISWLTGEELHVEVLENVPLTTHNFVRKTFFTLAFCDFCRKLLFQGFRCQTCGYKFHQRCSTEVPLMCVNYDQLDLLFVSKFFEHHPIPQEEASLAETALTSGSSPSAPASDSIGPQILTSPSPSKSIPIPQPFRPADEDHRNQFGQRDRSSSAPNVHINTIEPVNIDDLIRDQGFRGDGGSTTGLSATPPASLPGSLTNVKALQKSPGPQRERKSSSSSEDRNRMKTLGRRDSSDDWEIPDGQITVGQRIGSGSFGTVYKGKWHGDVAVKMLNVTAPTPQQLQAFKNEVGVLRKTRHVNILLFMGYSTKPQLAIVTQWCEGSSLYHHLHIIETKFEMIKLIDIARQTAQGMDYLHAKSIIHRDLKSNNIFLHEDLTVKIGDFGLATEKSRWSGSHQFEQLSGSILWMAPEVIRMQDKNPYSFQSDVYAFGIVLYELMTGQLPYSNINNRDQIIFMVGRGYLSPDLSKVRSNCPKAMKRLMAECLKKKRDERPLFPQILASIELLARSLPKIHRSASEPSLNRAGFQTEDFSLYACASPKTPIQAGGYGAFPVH

Row | SMILES | pIC50 [1] | pIC50 [2]
1 | COc1n[nH]c2ncc(NC(=O)c3c(F)ccc(NC(=O)c4cccc(C(C)(C)C#N)c4)c3F)cc12 | 6.74 | 
2 | CC(C)(C#N)c1cccc(C(=O)Nc2ccc(F)c(C(=O)Nc3cnc4[nH]ccc4c3)c2F)c1 | 6.36 | 8.17
3 | CC(C)(C#N)c1cccc(C(=O)Nc2ccc(F)c(C(=O)Nc3cnc4[nH]nc(C5CC5)c4c3)c2F)c1 | 6.28 | 8.52
4 | COc1n[nH]c2ncc(NC(=O)c3cc(NC(=O)c4cccc(C(C)(C)C#N)c4)ccc3F)cc12 | 7.70 | 9.00
5 | COc1n[nH]c2ncc(NC(=O)c3cccc(NC(=O)c4cccc(C(C)(C)C#N)c4)c3)cc12 | 6.85 | 9.05
6 | COc1n[nH]c2ncc(NC(=O)c3cccc(NC(=O)c4cccc(C(C)(C)C#N)c4)c3F)cc12 | 5.74 | 8.29
7 | COc1n[nH]c2ncc(NC(=O)c3cc(NC(=O)c4ccc(Cl)c(C(F)(F)F)c4)ccc3F)cc12 | 7.02 | 8.89
8 | COc1n[nH]c2ncc(NC(=O)c3cc(NC(=O)c4cccc(C(C)(C)C#N)c4)ccc3Cl)cc12 | 7.66 | 8.92
9 | COc1n[nH]c2ncc(NC(=O)c3cc(NC(=O)c4cccc(C(C)(C)C#N)c4)ccc3C)cc12 | 7.74 | 8.72

Continued, values first:

Row | pIC50 [1] | pIC50 [2] | SMILES
10 | 6.37 | 8.46 | CC(C)(C#N)c1cccc(C(=O)Nc2ccc(F)c(C(=O)Nc3cnc4[nH]ncc4c3)c2F)c1
11 | < 4.92 | 7.41 | COc1n[nH]c2ncc(NC(=O)c3c(F)ccc(NC(=O)c4ccccc4)c3F)cc12
12 | < 5.00 | 7.10 | COc1n[nH]c2ncc(NC(=O)c3cccc(C(=O)Nc4ccccc4)c3)cc12
13 | 7.28 | 8.18 | COc1n[nH]c2ncc(NC(=O)c3cc(C(=O)Nc4cccc(C(F)(F)F)c4)ccc3C)cc12
14 | < 5.00 | 9.15 | O=C(Nc1ccccc1)Nc1cccc(C(=O)Nc2cnc3[nH]ncc3c2)c1
